# Measurements: ChEMBL document CHEMBL4190220, “Withanolides from Aeroponically Grown Physalis peruviana and Their Selective Cytotoxicity to Prostate Cancer and Renal Carcinoma Cells” (J Nat Prod, 2017)
# The source made the active and inactive calls. The calls are words filed in the database; no cut-off is given here.
# Key:
# LNCaP [1] = assay: Cytotoxicity against human LNCAP cells assessed as reduction in cell viability up to 5 uM after 72 hrs by CellTiter96 AQueous one solution cell proliferation assay; assay type: functional, cell-based
# Method in brief: (§1)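 Cells in RPMI with 5% fetal calf serum, glutamine, nonessential amino acids, pyruvate, HEPES, 2-mercaptoethanol and antibiotics. Seeded at 10 000 (LNCaP) or 5000 (others) and grown overnight at 37 °C, then exposed to compound in DMSO, triplicate wells, 72 h. Read by MTS at 490 nm after 2 h. % cytotoxicity = (A medium − A treatment)/A medium × 100.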
# CWR22R [2] = assay: Cytotoxicity against human 22Rv1 cells assessed as reduction in cell viability up to 5 uM after 72 hrs by CellTiter96 AQueous one solution cell proliferation assay; assay type: functional, cell-based; method in brief: as §1
# ACHN [3] = assay: Cytotoxicity against human ACHN cells assessed as reduction in cell viability up to 5 uM after 72 hrs by CellTiter96 AQueous one solution cell proliferation assay; assay type: functional, cell-based; method in brief: as §1
# M14 [4] = assay: Cytotoxicity against human M14 cells assessed as reduction in cell viability up to 5 uM after 72 hrs by CellTiter96 AQueous one solution cell proliferation assay; assay type: functional, cell-based
# Method in brief: (§2)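 Melanoma cells in DMEM-based medium (5% fetal calf serum, glutamine, nonessential amino acids, pyruvate, HEPES, 2-mercaptoethanol, antibiotics). 5000 cells were grown overnight at 37 °C, then exposed to compound in DMSO in triplicate wells for 72 h. MTS absorbance at 490 nm after 2 h. % cytotoxicity = (A medium − A treatment)/A medium × 100.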
# SK-MEL-28 [5] = assay: Cytotoxicity against human SK-MEL-28 cells assessed as reduction in cell viability up to 5 uM after 72 hrs by CellTiter96 AQueous one solution cell proliferation assay; assay type: functional, cell-based; method in brief: as §2
# HFF [6] = assay: Cytotoxicity against HFF cells assessed as reduction in cell viability up to 5 uM after 72 hrs by CellTiter96 AQueous one solution cell proliferation assay; assay type: cell-based; settings: human; method in brief: as §1
# LNCaP [7] = assay: Cytotoxicity against human LNCAP cells assessed as reduction in cell viability after 72 hrs by CellTiter96 AQueous one solution cell proliferation assay; assay type: functional, cell-based
# Method in brief: (§3)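 MTS viability in RPMI with 5% fetal calf serum, 2.0 mM L-glutamine, nonessential amino acids, 1.0 mM pyruvate, penicillin/streptomycin, 10 mM HEPES and 2-mercaptoethanol. Cells were seeded at 10 000 (LNCaP) or 5000 (others) and grown overnight at 37 °C. Serial dilutions in DMSO went into triplicate wells for 72 h. MTS was read at 490 nm after 2 h. IC50 ± SD from dose–response curves, at least three independent experiments.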
# CWR22R [8] = assay: Cytotoxicity against human 22Rv1 cells assessed as reduction in cell viability after 72 hrs by CellTiter96 AQueous one solution cell proliferation assay; assay type: functional, cell-based; settings: 22Rv1, 72 h; method in brief: as §3
# ACHN [9] = assay: Cytotoxicity against human ACHN cells assessed as reduction in cell viability after 72 hrs by CellTiter96 AQueous one solution cell proliferation assay; assay type: functional, cell-based; method in brief: as §3
# M14 [10] = assay: Cytotoxicity against human M14 cells assessed as reduction in cell viability after 72 hrs by CellTiter96 AQueous one solution cell proliferation assay; assay type: functional, cell-based; settings: M14, 72 h
# Method in brief: (§4)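 MTS viability in DMEM with 5% fetal calf serum, 2.0 mM L-glutamine, nonessential amino acids, 1.0 mM pyruvate, penicillin/streptomycin, 10 mM HEPES and 2-mercaptoethanol. 5000 cells were grown overnight at 37 °C. Serial DMSO dilutions went into triplicate wells for 72 h. MTS absorbance was read at 490 nm after 2 h. IC50 ± SD from at least three independent dose–response experiments.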
# SK-MEL-28 [11] = assay: Cytotoxicity against human SK-MEL-28 cells assessed as reduction in cell viability after 72 hrs by CellTiter96 AQueous one solution cell proliferation assay; assay type: functional, cell-based; settings: SK-MEL-28, 72 h; method in brief: as §4
# HFF [12] = assay: Cytotoxicity against HFF cells assessed as reduction in cell viability after 72 hrs by CellTiter96 AQueous one solution cell proliferation assay; assay type: cell-based; settings: Homo sapiens; method in brief: as §3
Compound,Activity (LNCaP [1]),Activity (CWR22R [2]),Activity (ACHN [3]),Activity (M14 [4]),Activity (SK-MEL-28 [5]),Activity (HFF [6]),IC50 (LNCaP [7]),IC50 (CWR22R [8]),IC50 (ACHN [9]),IC50 (M14 [10]),IC50 (SK-MEL-28 [11]),IC50 (HFF [12])
C[C@H]1C(=O)OC[C@H]1C[C@@H](O)[C@](C)(O)[C@@]1(O)CC[C@@]2(O)[C@@H]3CC=C4CC=CC(=O)[C@]4(C)[C@H]3CC[C@]12C,inactive,inactive,inactive,inactive,inactive,Non-Toxic,–,–,–,–,–,–
C[C@H]1C(=O)O[C@@H]([C@](C)(O)[C@H]2CC[C@@]3(O)[C@@H]4CC=C5CC=CC(=O)[C@]5(C)[C@H]4CC[C@]23C)[C@@H](O)[C@@H]1CO,inactive,inactive,inactive,inactive,inactive,Non-Toxic,–,–,–,–,–,–
CO[C@H]1C=CC(=O)[C@]2(C)[C@H]3CC[C@]4(C)[C@](O)([C@@](C)(O)[C@H]5CC(C)=C(C)C(=O)O5)CC[C@@]4(O)[C@@H]3C[C@H]3O[C@]132,–,–,–,–,–,–,330 nM,240 nM,> 2000 nM,> 2000 nM,> 2000 nM,> 2000 nM
CC(=O)OC[C@]12CC[C@H]3[C@@H](C[C@H]4O[C@]45CC=CC(=O)[C@]35C)[C@]1(O)CC[C@@]2(O)[C@@](C)(O)[C@H]1CC(C)=C(C)C(=O)O1,–,–,–,–,–,–,–,30 nM,570 nM,> 2000 nM,> 2000 nM,> 2000 nM
CC1=C(C)C(=O)O[C@@H]([C@](C)(O)[C@]2(O)CC[C@@]3(O)[C@@H]4C[C@H](Cl)[C@]5(O)[C@@H](O)C=CC(=O)[C@]5(C)[C@H]4CC[C@]23C)C1,inactive,inactive,inactive,inactive,inactive,Non-Toxic,–,–,–,–,–,–
CC1=C(CO)C[C@H]([C@](C)(O)[C@]2(O)CC[C@@]3(O)[C@@H]4CC=C5CC=CC(=O)[C@]5(C)[C@H]4CC[C@]23C)OC1=O,–,–,–,–,–,–,240 nM,210 nM,> 2000 nM,> 2000 nM,> 2000 nM,> 2000 nM
CC1=C(C)C(=O)O[C@@H]([C@](C)(O)[C@]2(O)CC[C@@]3(O)[C@@H]4CC=C5[C@@H](O)C=CC(=O)[C@]5(C)[C@H]4CC[C@]23C)C1,–,–,–,–,–,–,110 nM,70 nM,1000 nM,> 2000 nM,> 2000 nM,> 2000 nM
CC1=C(C)[C@H](O)[C@H]([C@](C)(O)[C@H]2CC[C@@]3(O)[C@@H]4C[C@H]5O[C@]56CC=CC(=O)[C@]6(C)[C@H]4CC[C@]23C)OC1=O,inactive,inactive,inactive,inactive,inactive,Non-Toxic,–,–,–,–,–,–
CC1=C(C)C(=O)O[C@@H]([C@](C)(O)[C@]2(O)CC[C@@]3(O)[C@@H]4[C@@H](O)[C@H]5O[C@]56CC=CC(=O)[C@]6(C)[C@H]4CC[C@]23C)C1,–,–,–,–,–,–,330 nM,260 nM,> 2000 nM,> 2000 nM,> 2000 nM,> 2000 nM
CC1=C(C)C(=O)O[C@@H]([C@](C)(O)[C@]2(O)CC[C@@]3(O)[C@@H]4[C@@H](O)C=C5CC=CC(=O)[C@]5(C)[C@H]4CC[C@]23C)C1,–,–,–,–,–,–,330 nM,560 nM,> 2000 nM,> 2000 nM,> 2000 nM,> 2000 nM
CC1=C(C)C(=O)O[C@@H]([C@](C)(O)C2=CC[C@@]3(O)[C@@H]4C[C@H]5O[C@]56[C@@H](O)C=CC(=O)[C@]6(C)[C@H]4CC[C@]23C)C1,inactive,inactive,inactive,inactive,inactive,Non-Toxic,–,–,–,–,–,–
